ChEMBL document CHEMBL1811786, “Identification of MK-5710 ((8aS)-8a-methyl-1,3-dioxo-2-[(1S,2R)-2-phenylcyclo- propyl]-N-(1-phenyl-1H-pyrazol-5-yl)hexahydro-imidazo[1,5-a]pyrazine-7(1H)-carboxamide), a potent smoothened antagonist for use in Hedgehog pathway dependent malignancies, part 2” (Bioorg Med Chem Lett, 2011)
pIC50: −log10 of the molar value. Activity calls are given as the source filed them. No cut-off for these calls is given here.

Assays:
[1] = molecular target: T1, Protein smoothened (Homo sapiens, UniProt Q99835); test: Displacement of BODIPY-cyclopamine from human Smo expressed in HEK293 cells in presence of 2% fetal calf serum; assay type: cell-based
Summary of the method: (§1)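 Competition binding: displacement of fluorescently labeled bodipy-cyclopamine from recombinant human Smo expressed in HEK-293 cells. Run in 2% fetal calf serum and, separately, in 20% normal human serum. IC50 values are means of at least five experiments.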

[2] = molecular target: T1, Protein smoothened; test: Displacement of BODIPY-cyclopamine from human Smo expressed in HEK293 cells in presence of 20% normal human serum; assay type: cell-based; summary of the method: as §1
[3] = Half life in rat; assay type: ADME, organism-based; settings: in vivo
[4] = Volume of distribution at steady state in rat; assay type: ADME, organism-based; settings: in vivo, read-out: Vdss
[5] = Oral bioavailability in rat; assay type: ADME, organism-based; settings: in vivo
[6] = species: Rattus norvegicus; test: Clearance in rat; assay type: ADME, organism-based; settings: in vivo
[7] = Volume of distribution at steady state in dog; assay type: ADME, organism-based, Canis lupus familiaris; settings: in vivo, read-out: Vdss
[8] = system: Mus musculus; test: Toxicity in mouse medulloblastoma allograft model assessed as visible physical signs at 80 mg/kg, po bid for 3 weeks; assay type: organism-based; parameters: dose 80 mg/kg, route oral; settings: in vivo, 504 h
Summary of the method: (§2)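 Primary mouse medulloblastoma allografts grown subcutaneously; mice were randomized once tumors averaged 400 mm³. The compound was given orally as a suspension in 0.24% SDS/0.5% Methocel, either bid for 3 weeks or 80 mg/kg qd. Tolerability was monitored by body-weight loss, visible physical signs and mortality.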

[9] = system: Medulloblastoma cell; test: Antitumor activity against primary mouse medulloblastoma allograft model assessed as tumor growth inhibition at 160 mg/kg, po bid for 3 weeks; assay type: functional, organism-based; parameters: dose 160 mg/kg
Summary of the method: (§3)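 Primary mouse medulloblastoma allograft, subcutaneous. Mice randomized when tumors averaged 400 mm³. Oral dosing for 3 weeks, bid at 40, 80, 120 or 160 mg/kg, or 80 mg/kg qd. Compound given as a suspension in 0.24% SDS/0.5% Methocel, with a BID vehicle control. Tumor volume tracked over days; body weight, physical signs and mortality monitored.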

[10] = system: Mus musculus; test: Toxicity in mouse medulloblastoma allograft model assessed as body weight loss at 80 mg/kg, po bid for 3 weeks; assay type: organism-based; parameters: dose 80 mg/kg, route oral; settings: in vivo, 504 h; summary of the method: as §3
[11] = system: Mus musculus; test: Toxicity in mouse medulloblastoma allograft model assessed as mortality at 120 mg/kg, po bid for 3 weeks; assay type: organism-based; parameters: dose 120 mg/kg, route oral; settings: in vivo, 504 h; summary of the method: as §2
[12] = system: Mus musculus; test: Toxicity in mouse medulloblastoma allograft model assessed as visible physical signs at 120 mg/kg, po bid for 3 weeks; assay type: organism-based; parameters: dose 120 mg/kg, route oral; settings: in vivo, 504 h; summary of the method: as §2
[13] = Plasma protein binding in human assessed as unbound fraction; assay type: ADME, cell-free
[14] = system: Mus musculus; test: Toxicity in mouse medulloblastoma allograft model assessed as mortality at 80 mg/kg, po bid for 3 weeks; assay type: organism-based; parameters: dose 80 mg/kg, route oral; settings: in vivo, 504 h; summary of the method: as §2
[15] = Oral bioavailability in dog; assay type: ADME, organism-based, Canis lupus familiaris; settings: in vivo
[16] = AUC in mouse at 40 mg/kg, po; assay type: ADME, organism-based; parameters: dose 40 mg/kg, route oral; settings: plasma
[17] = system: Medulloblastoma cell; test: Antitumor activity against primary mouse medulloblastoma allograft model assessed as tumor growth inhibition at 40 mg/kg, po bid for 3 weeks; assay type: functional, organism-based; parameters: dose 40 mg/kg; summary of the method: as §3
[18] = system: Medulloblastoma cell; test: Antitumor activity against primary mouse medulloblastoma allograft model assessed as tumor growth inhibition at 120 mg/kg, po bid for 3 weeks; assay type: functional, organism-based; parameters: dose 120 mg/kg; summary of the method: as §3
[19] = system: Medulloblastoma cell; test: Antitumor activity against primary mouse medulloblastoma allograft model assessed as tumor growth inhibition at 80 mg/kg, po bid for 3 weeks; assay type: functional, organism-based; parameters: dose 80 mg/kg; summary of the method: as §3
[20] = AUC in mouse at 160 mg/kg, po; assay type: ADME, organism-based; parameters: dose 160 mg/kg, route oral; settings: plasma
[21] = system: Mus musculus; test: Toxicity in mouse medulloblastoma allograft model assessed as visible physical signs at 80 mg/kg, po qd for 3 weeks; assay type: organism-based; parameters: dose 80 mg/kg, route oral; settings: in vivo, 504 h; summary of the method: as §2
[22] = species: Canis familiaris; test: Clearance in dog; assay type: ADME, organism-based, Canis lupus familiaris; settings: in vivo
[23] = system: Mus musculus; test: Toxicity in mouse medulloblastoma allograft model assessed as body weight loss at 40 mg/kg, po bid for 3 weeks; assay type: organism-based; parameters: dose 40 mg/kg, route oral; settings: in vivo, 504 h; summary of the method: as §3
[24] = system: Mus musculus; test: Toxicity in mouse medulloblastoma allograft model assessed as mortality at 160 mg/kg, po bid for 3 weeks; assay type: organism-based; parameters: dose 160 mg/kg, route oral; settings: in vivo, 504 h; summary of the method: as §2
[25] = AUC in mouse at 80 mg/kg, po; assay type: ADME, organism-based; parameters: dose 80 mg/kg, route oral; settings: plasma
[26] = system: Mus musculus; test: Toxicity in mouse medulloblastoma allograft model assessed as visible physical signs at 160 mg/kg, po bid for 3 weeks; assay type: organism-based; parameters: dose 160 mg/kg, route oral; settings: in vivo, 504 h; summary of the method: as §2
[27] = system: Mus musculus; test: Toxicity in mouse medulloblastoma allograft model assessed as body weight loss at 120 mg/kg, po bid for 3 weeks; assay type: organism-based; parameters: dose 120 mg/kg, route oral; settings: in vivo, 504 h; summary of the method: as §3
[28] = system: Mus musculus; test: Toxicity in mouse medulloblastoma allograft model assessed as body weight loss at 160 mg/kg, po bid for 3 weeks; assay type: organism-based; parameters: dose 160 mg/kg, route oral; settings: in vivo, 504 h; summary of the method: as §3
[29] = system: Medulloblastoma cell; test: Antitumor activity against primary mouse medulloblastoma allograft model assessed as tumor growth inhibition at 80 mg/kg, po qd for 3 weeks; assay type: functional, organism-based; parameters: dose 80 mg/kg; summary of the method: as §3
[30] = system: Mus musculus; test: Toxicity in mouse medulloblastoma allograft model assessed as mortality at 40 mg/kg, po bid for 3 weeks; assay type: organism-based; parameters: dose 40 mg/kg, route oral; settings: in vivo, 504 h; summary of the method: as §2
[31] = system: Mus musculus; test: Toxicity in mouse medulloblastoma allograft model assessed as body weight loss at 80 mg/kg, po qd for 3 weeks; assay type: organism-based; parameters: dose 80 mg/kg, route oral; settings: in vivo, 504 h; summary of the method: as §3
[32] = system: Mus musculus; test: Inhibition of Shh pathway in mouse medulloblastoma allograft model assessed as reduction in tumor Gli-1 mRNA expression at 80 mg/kg, po administered as single dose measured after 4 to 12 hrs; assay type: functional
Summary of the method: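 Tumor-bearing medulloblastoma mice given a single oral 80 mg/kg dose. Tumor biopsies taken at timepoints up to 24 h; Hh-pathway inhibition measured as reduction of Gli-1 mRNA.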

[33] = system: Mus musculus; test: Toxicity in mouse medulloblastoma allograft model assessed as mortality at 80 mg/kg, po qd for 3 weeks; assay type: organism-based; parameters: dose 80 mg/kg, route oral; settings: in vivo, 504 h; summary of the method: as §2
[34] = Half life in dog; assay type: ADME, organism-based, Canis lupus familiaris; settings: in vivo
[35] = system: Mus musculus; test: Toxicity in mouse medulloblastoma allograft model assessed as visible physical signs at 40 mg/kg, po bid for 3 weeks; assay type: organism-based; parameters: dose 40 mg/kg, route oral; settings: in vivo, 504 h; summary of the method: as §2

T1 sequence (Q99835 whole entry): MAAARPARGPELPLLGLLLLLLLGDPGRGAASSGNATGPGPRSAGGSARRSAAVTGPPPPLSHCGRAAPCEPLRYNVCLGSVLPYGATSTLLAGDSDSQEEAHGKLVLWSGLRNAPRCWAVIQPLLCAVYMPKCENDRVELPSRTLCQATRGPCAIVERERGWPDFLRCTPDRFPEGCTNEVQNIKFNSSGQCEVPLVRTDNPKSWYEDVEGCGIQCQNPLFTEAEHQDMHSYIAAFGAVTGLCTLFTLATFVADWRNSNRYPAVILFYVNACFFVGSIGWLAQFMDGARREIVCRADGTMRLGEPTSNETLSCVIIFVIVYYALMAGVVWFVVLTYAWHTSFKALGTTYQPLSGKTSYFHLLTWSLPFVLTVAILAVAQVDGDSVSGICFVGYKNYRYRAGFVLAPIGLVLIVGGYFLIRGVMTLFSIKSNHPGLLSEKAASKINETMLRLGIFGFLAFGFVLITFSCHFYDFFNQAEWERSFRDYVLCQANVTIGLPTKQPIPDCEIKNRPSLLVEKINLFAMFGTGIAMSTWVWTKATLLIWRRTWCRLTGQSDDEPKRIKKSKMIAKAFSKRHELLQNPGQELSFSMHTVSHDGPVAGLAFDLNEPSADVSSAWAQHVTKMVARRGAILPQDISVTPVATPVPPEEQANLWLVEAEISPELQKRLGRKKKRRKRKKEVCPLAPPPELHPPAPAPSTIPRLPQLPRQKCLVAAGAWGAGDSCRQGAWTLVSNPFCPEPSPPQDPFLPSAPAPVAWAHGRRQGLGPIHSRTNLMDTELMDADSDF

O=C(Nc1cccc(Cl)c1Cl)N1CCN2C(=O)N([C@H]3C[C@@H]3c3ccccc3)C(=O)[C@H]2C1
pIC50 [1]: 6.19

O=C(Nc1cccc(Cl)c1Cl)N1CCN2C(=O)N([C@@H]3C[C@H]3c3ccccc3)C(=O)[C@@H]2C1
pIC50 [1]: 6.17

O=C(Nc1ccnn1-c1cccc(F)c1)N1CCN2C(=O)N([C@H]3C[C@@H]3c3ccccc3)C(=O)[C@@H]2C1
pIC50 [1]: 8.15 | pIC50 [2]: 8.05

O=C(Nc1cccnc1-c1ccccc1)N1CCN2C(=O)N([C@H]3C[C@@H]3c3ccccc3)C(=O)[C@@H]2C1
half-life [3]: 294 min | pIC50 [1]: 7.92 | Vd [4]: 6.7 L/kg | bioavailability [5]: 31% | clearance [6]: 54 mL/min/kg | pIC50 [2]: 7.92

N#Cc1cccc(-c2ncccc2NC(=O)N2CCN3C(=O)N([C@H]4C[C@@H]4c4ccccc4)C(=O)[C@@H]3C2)c1
half-life [3]: 228 min | pIC50 [1]: 7.80 | Vd [4]: 6 L/kg | bioavailability [5]: 43% | clearance [6]: 48 mL/min/kg | pIC50 [2]: 7.66

O=C(Nc1ccnn1-c1ccccc1)N1CCN2C(=O)N([C@H]3C[C@@H]3c3ccccc3)C(=O)[C@@H]2C1
Vd [7]: 1 L/kg | half-life [3]: 78 min | Activity [8]: Non-toxic | growth inhibition (GI) [9]: Active | Activity [10]: < 10% | Activity [11]: Non-toxic | Activity [12]: Non-toxic | fraction unbound [13]: 0.17 | Activity [14]: Non-toxic | bioavailability [15]: 82% | AUC [16]: 6.4 µM·h | pIC50 [1]: 7.82 | growth inhibition (GI) [17]: Active | growth inhibition (GI) [18]: Active | growth inhibition (GI) [19]: Active | Vd [4]: 2.9 L/kg | AUC [20]: 24 µM·h | Activity [21]: Non-toxic | clearance [22]: 5.5 mL/min/kg | Activity [23]: < 10% | Activity [24]: Non-toxic | bioavailability [5]: 88% | AUC [25]: 15 µM·h | Activity [26]: Non-toxic | Activity [27]: < 10% | clearance [6]: 43 mL/min/kg | Activity [28]: < 10% | growth inhibition (GI) [29]: Active | Activity [30]: Non-toxic | Activity [31]: < 10% | inhibition in vivo at 80 mg/kg [32]: > 80% | Activity [33]: Non-toxic | half-life [34]: 150 min | Activity [35]: Non-toxic | pIC50 [2]: 7.74

O=C(Nc1ccccc1-c1ccccc1)N1CCN2C(=O)N(C3CC3c3ccccc3)C(=O)C2C1 (stereo in doubt; 6)
pIC50 [1]: 7.46

O=C(Nc1ccnn1-c1cccc(Cl)c1)N1CCN2C(=O)N([C@H]3C[C@@H]3c3ccccc3)C(=O)[C@@H]2C1
pIC50 [1]: 7.74 | pIC50 [2]: 7.49

O=C(Nc1cccnc1-c1cccc(Cl)c1)N1CCN2C(=O)N([C@H]3C[C@@H]3c3ccccc3)C(=O)[C@@H]2C1
half-life [3]: 78 min | pIC50 [1]: 8.40 | Vd [4]: 4.1 L/kg | clearance [6]: 54 mL/min/kg | pIC50 [2]: 7.82

O=C(Nc1cccnc1-c1ccsc1)N1CCN2C(=O)N([C@H]3C[C@@H]3c3ccccc3)C(=O)[C@@H]2C1
Vd [7]: 1 L/kg | half-life [3]: 600 min | pIC50 [1]: 7.68 | Vd [4]: 10 L/kg | clearance [22]: 7.6 mL/min/kg | bioavailability [5]: 41% | clearance [6]: 58 mL/min/kg | half-life [34]: 186 min | pIC50 [2]: 7.38

O=C(Nc1cccc(Cl)c1Cl)N1CCN2C(=O)N([C@@H]3C[C@H]3c3ccccc3)C(=O)[C@H]2C1
pIC50 [1]: 5.77
